# Source: PubChem BioAssay (Broad Institute)
# An excerpt weighted towards active compounds, which were near 5.8% of everything screened.
# GASC1 inh: inhibitors of GASC-1 (KDM4C) histone demethylase, primary screen, biochemical, single concentration HTS | Lysine-specific demethylase 4C (Homo sapiens), Q9H3R0 | GST-KDM4C 2-372, H3K9me3 peptide, LANCE TR-FRET | inhibition, % at 12.5 µM | 96,000 tested, 0.15% active;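 active means mean replicate inhibition above about 25%, with at least 55% of replicates also reaching it, limit read from the data, passing the limit was not always enough; inconclusive means only one of those two conditions met; inactive means neither condition met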
# Target sequence (Q9H3R0 2-372 limits assumed): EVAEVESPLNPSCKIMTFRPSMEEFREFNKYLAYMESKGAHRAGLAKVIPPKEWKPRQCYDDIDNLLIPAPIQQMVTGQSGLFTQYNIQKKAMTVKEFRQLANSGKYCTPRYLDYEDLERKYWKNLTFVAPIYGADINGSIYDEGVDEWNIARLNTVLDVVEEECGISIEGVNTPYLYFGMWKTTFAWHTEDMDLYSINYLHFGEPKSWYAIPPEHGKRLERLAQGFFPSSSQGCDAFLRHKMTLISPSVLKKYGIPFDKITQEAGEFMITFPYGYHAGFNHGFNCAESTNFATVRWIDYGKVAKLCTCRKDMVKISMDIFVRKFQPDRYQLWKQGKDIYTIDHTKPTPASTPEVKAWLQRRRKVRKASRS
#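 Compound: one test concentration per compound; Material: GST-GASC-1 enzyme fragment 2-372; Amount: GASC-1 enzyme at 10 nM final in reaction; Also added: H3K9me3 peptide substrate, Fe(II), 2-oxoglutarate; Technique: LANCE TR-FRET; Times: 30 min demethylation and 1 h detection at room temperature.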
# Pf Dd2 growth: P. falciparum Dd2 growth inhibitors, primary screen, SYBR Green fluorescence, single dose replicates; 72 h; hits give low values; activity change, % at 10 µM; 94,000 tested, 2.3% active; in the data active means activity change below about -80%; inconclusive means no clear call, values can overlap the other calls
# T cruzi growth-1: T. cruzi intracellular proliferation inhibitors, primary screen, cell-based, beta-gal Tulahuen parasites, NIH3T3 host, luminescence | T. cruzi beta-gal in NIH3T3, GalScreen luminescence, 90 h | 77,000 tested, 5.9% active | inhibition, % at 8.34 µM;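 active means mean inhibition above about 93%, with at least 55% of replicates each passing it, limit read from the data, passing the limit was not always enough; inconclusive means only one of those two conditions holds; inactive means neither condition holds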
# IDH1 mut inh: inhibitors of IDH1 R132H reductase, primary screen, biochemical, plate reader, single point; 70,000 tested, 0.18% active; inhibition, % at 10 µM; AID 624101, 2012; diaphorase/resazurin fluorescence, 60 min; Isocitrate dehydrogenase [NADP] cytoplasmic (Homo sapiens), O75874; in the data active means inhibition above about 34%; inconclusive means no clear call, values can overlap the other calls; inactive means below about 11%;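 further: 0% = DMSO and 100% = no enzyme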
# T cruzi growth-2: T. cruzi intracellular proliferation inhibitors, confirmation, cell-based, NIH3T3 host, beta-gal parasite, luminescence, cherry-pick | shares compounds with T cruzi growth-1 | T. cruzi beta-gal in NIH3T3, GalScreen luminescence, 90 h | inhibition, % at 8.35 µM | 5,600 tested, 72% active | AID 651739, 2012;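 active means mean replicate inhibition above about 95% and at least 55% of replicates individually reaching it, limit read from the data; inconclusive means only one of the two criteria is met; inactive means neither criterion is met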
# T cruzi growth-3: inhibitors of intracellular T. cruzi replication, confirmation, NIH3T3 host cells, beta-gal parasites, cherry-pick, set 2; shares compounds with T cruzi growth-1; T. cruzi beta-gal in NIH3T3, GalScreen luminescence, 90 h; inhibition, % at 2.09 µM; 5,600 tested, 21% active; AID 651740, 2012;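 active means mean inhibition above about 95%, with at least 55% of replicates also reaching it, limit read from the data; inconclusive means meets just one of the two conditions; inactive means meets neither condition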;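 further: plate controls were neutral control median for no effect and positive control median for full effect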
# NIH3T3 tox: cytotoxicity in mouse NIH/3T3 fibroblasts, confirmation, cytotoxicity control for T. cruzi proliferation inhibitor project, cell-based, cherry-pick, single point | shares compounds with T cruzi growth-1 | AID 651742, 2012 | NIH/3T3 viability, CellTiter-Glo ATP luminescence, 90 h | cytotoxicity (signal decrease), % at 8.35 µM | 5,600 tested, 14% active;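 active means mean signal decrease across replicates above about 35% based on untreated-well scatter, with enough replicates individually passing, limit read from the data; inconclusive means no rule stated though some were filed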;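 further: 0% = median of neutral control wells and 100% = median of positive control wells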
# NIH3T3 tox 2: NIH/3T3 fibroblast cytotoxicity, confirmation, cytotoxicity control, cell-based, cherry-pick, single point, set 2. shares compounds with T cruzi growth-1. NIH/3T3 viability, CellTiter-Glo ATP luminescence, 90 h. 5,600 tested, 56% active. inhibition, % at 24.9 µM;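 active means mean loss of cell viability signal at or above a set limit, and enough replicates individually reaching it; inconclusive means meets only the mean limit or only the replicate share; inactive means meets neither condition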;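 further: 0% = median of neutral control wells and 100% = median of positive control wells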
# * marks the source's active call; other numbers are inactive results; ? = inconclusive; · = no result given.
SMILES,GASC1 inh,Pf Dd2 growth,T cruzi growth-1,IDH1 mut inh,T cruzi growth-2,T cruzi growth-3,NIH3T3 tox,NIH3T3 tox 2
O=C(c1ccc(F)cc1)N1CCCCN2[C@@H](CO)[C@@H](c3ccc(/C=C/c4ccccc4)cc3)[C@@H]2C1,-1,-56,112*,·,98*,63,88*,104*
CC=Cc1ccc2n(c1=O)C[C@H]1[C@H](CO)[C@@H](C(=O)NCC3CC3)[C@@H]2N1C(=O)C1CC1 (mixture of isomers),-1,15,7,·,·,·,·,·
COc1ccc(S(=O)(=O)N(C)C[C@@H]2OCCCC[C@H](C)Oc3ccc(NC(=O)Nc4ccc(C(F)(F)F)cc4)cc3C(=O)N([C@@H](C)CO)C[C@@H]2C)cc1,-1,-79,97*,2,111*,115*,27,4
COCC#Cc1ccc2c(c1)O[C@@H](CN(C)C(=O)Nc1ccc(OC)cc1)[C@@H](C)CN([C@@H](C)CO)S2(=O)=O,0,-8,-141,-14,·,·,·,·
C[C@@H]1CN([C@@H](C)CO)C(=O)c2c(c3ccccc3n2C)-c2ccccc2CO[C@@H]1CN(C)Cc1cccnc1,2,-54,135*,6,99*,13,19,69*
C[C@@H]1CN([C@H](C)CO)C(=O)c2cc(C#CCN(C)C)cnc2O[C@H]1CN(C)Cc1ccc(-c2ccccc2)cc1,0,·,109*,·,111*,116*,?,104*
C[C@H]1CN([C@@H](C)CO)C(=O)c2cccc(NS(=O)(=O)c3ccc(Cl)cc3)c2O[C@H]1CN(C)Cc1ccc(Oc2ccccc2)cc1,0,-22,103,·,·,·,·,·
Cc1ccc(S(=O)(=O)N(C)C[C@@H]2OCCCC[C@@H](C)Oc3ccc(NC(=O)NC4CCCCC4)cc3C(=O)N([C@@H](C)CO)C[C@H]2C)cc1,0,-71,40,3,·,·,·,·
COc1ccc(S(=O)(=O)N(C)C[C@@H]2OCCCC[C@H](C)Oc3ccc(NC(=O)C4CCCCC4)cc3C(=O)N([C@H](C)CO)C[C@H]2C)cc1,0,-86*,99*,1,64,39,20,?
OC[C@@H]1[C@H](c2ccc(-c3cccc(F)c3)cc2)[C@H]2CN(CCC(F)(F)F)CCCCN12,-2,-74,107*,·,99*,85,27,104*
Cc1ccc(S(=O)(=O)N(C)C[C@H]2OCCCC[C@@H](C)Oc3ccc(NS(=O)(=O)c4ccccc4)cc3C(=O)N([C@@H](C)CO)C[C@H]2C)cc1,-2,-48,?,·,109*,74,-6,-2
COc1ccc(S(=O)(=O)Nc2ccc3c(c2)CC(=O)N([C@@H](C)CO)C[C@@H](C)[C@H](CN(C)Cc2ccc(-c4ccccc4)cc2)O3)cc1,-4,-16,-30,1,·,·,·,·
CCC(=O)N1CCCCN2[C@@H](CO)[C@@H](c3ccc(-c4cccc(C#N)c4)cc3)[C@@H]2C1,1,-54,112*,·,90,92,7,13
CCC(c1nc2ccccc2c(=O)n1-c1ccccn1)N1C(=O)c2ccccc2C1=O (stereo not given),·,·,·,0,·,·,·,·
C[C@H]1CN([C@@H](C)CO)C(=O)c2c(c3ccccc3n2C)-c2ccccc2CO[C@@H]1CN(C)C(=O)Nc1ccccc1,-3,-54,31,·,·,·,·,·
CCCNC(=O)[C@H]1[C@H](CO)[C@H]2Cn3c(ccc(C4=CCCCC4)c3=O)[C@@H]1N2Cc1cocn1,2,6,-11,·,·,·,·,·
